Results on 2 compounds are retold here after ChEMBL document CHEMBL6134766, “Design, synthesis, and evaluation of benzhydrylpiperazine-based novel dual COX-2/5-LOX inhibitors with anti-inflammatory and anti-cancer activity” (RSC Med Chem, 2025).

The target in data set [1] is T1, Prostaglandin G/H synthase 1 (Ovis aries, UniProt P05979).
T1 sequence (P05979 whole entry): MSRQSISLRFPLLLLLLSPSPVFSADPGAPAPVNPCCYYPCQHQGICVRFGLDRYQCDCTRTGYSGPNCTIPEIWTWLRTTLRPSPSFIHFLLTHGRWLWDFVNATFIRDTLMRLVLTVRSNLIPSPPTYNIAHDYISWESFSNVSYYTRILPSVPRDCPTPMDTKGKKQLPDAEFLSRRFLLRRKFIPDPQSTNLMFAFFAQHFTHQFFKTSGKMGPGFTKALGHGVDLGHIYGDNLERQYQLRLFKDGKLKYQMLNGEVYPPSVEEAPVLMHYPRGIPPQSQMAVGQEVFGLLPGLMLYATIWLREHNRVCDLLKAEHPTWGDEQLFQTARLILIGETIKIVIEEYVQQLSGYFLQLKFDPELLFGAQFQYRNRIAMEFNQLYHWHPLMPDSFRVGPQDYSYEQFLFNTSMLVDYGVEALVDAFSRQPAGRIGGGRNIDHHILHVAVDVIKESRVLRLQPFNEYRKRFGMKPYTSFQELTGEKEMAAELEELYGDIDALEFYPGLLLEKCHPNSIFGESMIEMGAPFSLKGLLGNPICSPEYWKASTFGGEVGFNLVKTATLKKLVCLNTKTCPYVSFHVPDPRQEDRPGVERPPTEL
The data set is described as follows: Inhibition of ovine COX-1 using arachidonic acid as substrate in presence of hemin by TMPD reagent-based colorimetry.

Data set [2] concerns Rattus norvegicus. The data set is described as follows: Anti-inflammatory activity in carrageenan-induced paw edema Wistar rat model assessed as swelling thickness of paw at 10 mg/kg, po measured after 1 hr by digital vernier caliper (reference value: 8.47 +/- 0.25 millimeter). The data set is classed as functional.
Data set [3] concerns Rattus norvegicus. The data set can be described thus: Anti-inflammatory activity in carrageenan-induced paw edema Wistar rat model assessed as swelling thickness of paw at 20 mg/kg, po measured after 1 hr by digital vernier caliper (reference value: 8.47 +/- 0.25 millimeter). In kind it is functional. A general note: In the carrageenan paw model, swelling and tenderness develop within hours.

The test system of data set [4] is Rattus norvegicus. The data set can be described thus: Anti-inflammatory activity in carrageenan-induced paw edema Wistar rat model assessed as swelling thickness of paw at 10 mg/kg, po measured after 2 hrs by digital vernier caliper (reference value: 8.65 +/- 0.53 millimeter). In kind it is functional.
The test system of data set [5] is Rattus norvegicus. The data set is described as follows: Anti-inflammatory activity in carrageenan-induced paw edema Wistar rat model assessed as swelling thickness of paw at 20 mg/kg, po measured after 2 hrs by digital vernier caliper (reference value: 8.65 +/- 0.53 millimeter). In kind it is functional.
The subject of data set [6] is Rattus norvegicus. The data set is described as follows: Anti-inflammatory activity in carrageenan-induced paw edema Wistar rat model assessed as swelling thickness of paw at 5 mg/kg, po measured after 3 hrs by digital vernier caliper (reference value: 8.56 +/- 0.45 millimeter). In kind it is functional.
Data set [7] concerns Rattus norvegicus. The data set is described as follows: Anti-inflammatory activity in carrageenan-induced paw edema Wistar rat model assessed as swelling thickness of paw at 10 mg/kg, po measured after 3 hrs by digital vernier caliper (reference value: 8.56 +/- 0.45 millimeter). The data set is classed as functional.
The subject of data set [8] is Rattus norvegicus. The data set can be described thus: Anti-inflammatory activity in carrageenan-induced paw edema Wistar rat model assessed as swelling thickness of paw at 20 mg/kg, po measured after 3 hrs by digital vernier caliper (reference value: 8.56 +/- 0.45 millimeter). The data set is classed as functional.
Data set [9] has as its system Rattus norvegicus. The data set is described as follows: Anti-inflammatory activity in carrageenan-induced paw edema Wistar rat model assessed as swelling thickness of paw at 10 mg/kg, po measured after 5 hrs by digital vernier caliper (reference value: 8.47 +/- 0.32 millimeter). The data set is classed as functional.
For data set [10], the system named is Rattus norvegicus. The data set can be described thus: Anti-inflammatory activity in carrageenan-induced paw edema Wistar rat model assessed as swelling thickness of paw at 20 mg/kg, po measured after 5 hrs by digital vernier caliper (reference value: 8.47 +/- 0.32 millimeter). In kind it is functional.
In data set [11] the test system is Rattus norvegicus. The data set is described as follows: Anti-inflammatory activity in carrageenan-induced paw edema Wistar rat model assessed as inhibition of PGE2 level administered orally measured for 6 hrs by ELISA. In kind it is functional, organism-based. The following applies: dose 5-20 mg/kg, route po. Put shortly: (§1)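 Paw tissue taken from carrageenan-edema rats dosed orally at 5, 10 or 20 mg kg−1. Tissue rinsed in PBS pH 7.4, minced, homogenized, filtered and centrifuged at 2000 rpm for 20 min at 4 °C. Supernatant assayed by ELISA for PGE2, IL-6, TNF-α and IL-10. Data as mean ± SD.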

Data set [12] concerns Rattus norvegicus. The data set can be described thus: Anti-inflammatory activity in carrageenan-induced paw edema Wistar rat model assessed as decrease in IL-6 level in paw tissue at 5 to 20 mg/kg, po measured for 6 hrs by ELISA. The data set is classed as functional, organism-based. The following applies: dose 5-20 mg/kg. The method, boiled down:
as §1

In data set [13] the test system is Rattus norvegicus. The data set is described as follows: Anti-inflammatory activity in carrageenan-induced paw edema Wistar rat model assessed as increase in IL-10 level in paw tissue at 5 to 20 mg/kg, po measured for 6 hrs by ELISA. The data set is classed as functional, organism-based. The following applies: dose 5-20 mg/kg. Put shortly:
as §1

In data set [14] the test system is Rattus norvegicus. The data set can be described thus: Anti-inflammatory activity in arachidonic acid-induced paw edema Wistar rat model assessed as swelling thickness of paw at 10 mg/kg, po measured after 1 hr by digital vernier caliper (reference value: 6.51 +/- 0.37 millimeter). In kind it is functional.
For data set [15], the system named is Rattus norvegicus. The data set can be described thus: Anti-inflammatory activity in arachidonic acid-induced paw edema Wistar rat model assessed as swelling thickness of paw at 20 mg/kg, po measured after 1 hr by digital vernier caliper (reference value: 6.51 +/- 0.37 millimeter). The data set is classed as functional.
Data set [16] is described as follows: Toxicity in fasting Wistar rat assessed as ulcer score at 10 mg/kg, po via gavage treated for 3 days consecutively by H and E staining based analysis (reference value: 0). In kind it is organism-based. The following applies: in vivo, 72 h, time 3 day. The method, boiled down: (§2)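 Fasted rats, n = 6/group, gavaged once daily for 3 days in 0.3% Na CMC (vehicle control 0.3% CMC); killed under anaesthesia 6 h after day-3 dose; stomachs saline-washed, mucosa examined with hand lens; ulcer score, index and % ulceration by reported scoring; some stomachs formalin-fixed, H&E stained.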

The nature of data set [17]: Toxicity in fasting Wistar rat assessed as ulcer score at 20 mg/kg, po via gavage treated for 3 days consecutively by H and E staining based analysis (reference value: 0). The following applies: in vivo, 72 h, time 3 day. In kind it is organism-based. Put shortly:
as §2

The nature of data set [18]: Toxicity in fasting Wistar rat assessed as ulcer index at 5 mg/kg, po via gavage treated for 3 days consecutively by H and E staining based analysis (reference value: 0). The data set is classed as organism-based. The following applies: in vivo, 72 h, time 3 day. The method, boiled down:
as §2

The subject of the next data set is Gastric mucosa. The data set can be described thus: Antioxidant activity in gastric mucosal tissue in Wistar rat assessed as decrease in nitrite level at 20 mg/kg, po. The data set is classed as functional, organism-based. The method, boiled down: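 Fasted rats (n = 6/group) gavaged once daily for 3 days in 0.3% Na CMC and sacrificed 6 h after the final dose. Randomly chosen stomachs homogenized in cold PBS pH 7.4 and centrifuged at 1000 rpm for 10 min at 4 °C. Supernatant protein measured by Bradford assay; GSH and nitrate then measured by reported methods.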

Data set [19] concerns Rattus norvegicus. The data set is described as follows: Cardio-protective activity in ISO-treated Wistar rat assessed as decrease in serum LDH level at 20 mg/kg, po. The data set is classed as functional, organism-based. Put shortly:
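Rats (n = 6/group) given ISO 100 mg kg−1 s.c., then oral test compound in 0.3% CMC; vehicle controls. Retro-orbital blood, serum separated at 4000 rpm, 4 °C, 10 min; LDH and CK-MB by commercial kits; mean ± SD.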

The subject of data set [20] is Rattus norvegicus. The data set is described as follows: Analgesic activity in acetic acid-induced pain Wistar rat model assessed as number of writhing at 20 mg/kg, po pretreated for 30 mins followed by acetic acid treatment measured for 30 mins by writhing test (reference value: 40.33 +/- 3.01). The following applies: 0.5 h. The data set is classed as functional. (In general: Writhing tests count abdominal constrictions after an irritant is injected.)

pIC50: −log10 of the molar value. Activity calls are given as the source filed them. The calls are words filed in the database; no cut-off is given here.

By pIC50 is commonly meant the IC50 on a negative log10 scale, so that one unit is a factor of ten.

With `O=[N+]([O-])c1ccc(-c2nnc(CN3CCN(C(c4ccccc4)c4ccc(Cl)cc4)CC3)o2)cc1` (configuration not stated), in [1], the pIC50 was 4.39. The Activity in the data set on Rattus norvegicus [2] is 5.32 mm; with Rattus norvegicus [3], 5.16 mm; with Rattus norvegicus [4], 4.55 mm; in the data set with Rattus norvegicus [5], 4.78 mm; in the data set with Rattus norvegicus [6] it was 4.87 mm; in the data set on Rattus norvegicus [7] it was 4.41 mm. Further, the Activity stood at 4.54 mm with Rattus norvegicus [8]; 3.76 mm in the data set with Rattus norvegicus [9]; 3.96 mm with Rattus norvegicus [10]; 2.3 mm with Rattus norvegicus [14]; 2.24 mm with Rattus norvegicus [15]; 0.031 in data set [16]. Moreover, the Activity in data set [17] is reported as 0.093; in the data set on Rattus norvegicus [20] it was 20.33. Besides, the inhibition entry in the data set with Rattus norvegicus [11] is “Dose-dependent-effect”. Further, the result in the data set on Rattus norvegicus [12], in the data set on Rattus norvegicus [13], with Gastric mucosa and with Rattus norvegicus [19] was Active. Further, the UI in data set [18] was 1.041.

As to `Clc1ccc(-c2nnc(CN3CCN(C(c4ccccc4)c4ccc(Cl)cc4)CC3)o2)cc1` (configuration not stated), the pIC50 in [1] is 4.47. The Activity in the data set on Rattus norvegicus [2] was found to be 5.15 mm; in the data set with Rattus norvegicus [3], 5.12 mm; in the data set on Rattus norvegicus [4], 3.96 mm; in the data set with Rattus norvegicus [5] it was 4.11 mm; in the data set on Rattus norvegicus [6] it was 4.67 mm; in the data set with Rattus norvegicus [7] it was 3.47 mm. The Activity with Rattus norvegicus [8] came out at 3.41 mm; with Rattus norvegicus [9], 3.29 mm; with Rattus norvegicus [10], 3.24 mm; with Rattus norvegicus [14], 2.01 mm; in the data set with Rattus norvegicus [15], 1.94 mm; in [16], 0.02. Besides, the Activity came out at 0.018 in data set [17] and 17.83 in the data set with Rattus norvegicus [20]. Moreover, in the data set with Rattus norvegicus [11], the inhibition result is “Dose-dependent-effect”. Further, the result in the data set on Rattus norvegicus [12], in the data set on Rattus norvegicus [13], with Gastric mucosa and with Rattus norvegicus [19] was Active. Moreover, the UI in [18] was 0.
